Screening data deposited in PubChem BioAssay by Johns Hopkins Ion Channel Center.
Hits are enriched below; roughly 3.5% of the tested compounds scored in any of these assays.
RGS4 act = RGS4 potentiation or activation; HEK293 M3R/inducible RGS4, carbachol calcium flux Fluo4; stronger effect = lower value; 310,000 tested, 0.92% active; AID 463111; B-score at 10 µM;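 active means B-score of the integrated calcium signal more than 4 SD below the library mean, with starting fluorescence not abnormally high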;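 further: negative B-score means reduced calcium response which marks RGS4 activation or potentiation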
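Material: Inducible-RGS4 HEK293 cells carrying M3 receptor; also added: carbachol at ECmax as muscarinic agonist stimulus; incubation: compound preincubation 20 min at room temperature before agonist; signal: Fluo4-AM (2 µM) calcium-flux fluorescence, kinetic read; measure: integrated calcium ratio converted to B score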
MrgX1 ag = activates human MrgX1 receptor signaling. B-score at 10 µM. 310,000 tested, 0.44% active. AID 588627. MrgX1-HEK293 cells, Fluo-4 calcium fluorescence, agonist mode; stronger effect = higher value. Q96LB2;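 active means calcium response B-score plate-corrected fluorescence ratio at least 3 library SD, with starting fluorescence B-score inside 5 SD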
Target sequence (Q96LB2 whole entry, looked up): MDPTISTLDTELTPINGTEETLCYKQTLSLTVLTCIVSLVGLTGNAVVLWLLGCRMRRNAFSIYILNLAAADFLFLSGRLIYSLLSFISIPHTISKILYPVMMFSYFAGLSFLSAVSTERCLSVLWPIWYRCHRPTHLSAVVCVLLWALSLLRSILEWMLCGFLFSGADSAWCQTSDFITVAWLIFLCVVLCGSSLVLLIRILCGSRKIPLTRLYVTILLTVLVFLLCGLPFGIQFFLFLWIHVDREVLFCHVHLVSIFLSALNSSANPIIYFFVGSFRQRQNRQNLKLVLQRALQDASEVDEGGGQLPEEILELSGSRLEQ
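Test system: HEK293 cells stably expressing human MrgX1 receptor; Input: fifteen thousand cells per well; Dosing: compound delivered in addition one of three; Schedule: overnight seeding, then 1 h dark dye loading; Technique: Fluo-4 NW calcium fluorescence; Measure: B-scored fluorescence response ratio; Controls: positive and negative controls per plate.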
MrgX1 antagonist = human MrgX1 receptor antagonism, primary screen. Q96LB2. MRGX1-HEK293 calcium flux, Fluo-4, BAM8-22 antagonism; stronger effect = lower value. B-score at 10 µM. 310,000 tested, 1.3% active;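 active means calcium-response B-score plate-corrected more than 3 library SD below zero, starting fluorescence within 5 deviations, no agonist response on first addition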;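 further: peak minus trough fluorescence over baseline after final BAM8-22 challenge near maximal dose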
RGS4 inh = human RGS4 inhibition; P49798; B-score at 10 µM; AID 463165; HEK293 M3R/RGS4 inducible, Fluo-4 calcium flux; stronger effect = higher value; triggered by carbachol at its EC20; 310,000 tested, 0.45% active;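 active means B-score, a plate-corrected calcium signal, over three deviations above library mean, with baseline fluorescence within five deviations of library mean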;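 further: RGS4 expression induced by doxycycline in cells with stable M3 receptor; B-score is computed from the integrated fluorescence ratio over baseline after carbachol; higher B-score means a larger calcium signal and so more RGS4 inhibition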
MrgX1 allo act = allosterically activates human MrgX1 receptor signaling; Q96LB2; MrgX1-HEK293, Fluo-4 calcium flux, FDSS; stronger effect = higher value; B-score at 10 µM; 310,000 tested, 0.63% active; AID 588675;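 active means plate-corrected calcium response at least 3 library SD above typical, normal starting fluorescence, not activating the receptor alone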;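 further: compound read alongside a low EC10 to EC30 dose of BAM8-22 agonist; peak minus trough fluorescence over baseline measured at the second addition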
The depositor's hits bear a star; i = inactive.

SMILES	RGS4 act	MrgX1 ag	MrgX1 antagonist	RGS4 inh	MrgX1 allo act
Cc1sc(-n2c(C)cc(/C=C3\SC(=S)NC3=O)c2C)c(C#N)c1C	-10.6*	i	-7.41*	i	i
CCCc1ccc(NS(=O)(=O)c2c(C)oc(C)c2C(=O)OC)cc1	i	i	i	i	i
O=C(Nc1nc(-c2ccc3c(c2)OCO3)cs1)C1COc2ccccc2O1 (stereo not given)	-7.55*	i	i	i	i
CCN(CC)CCN1C(=O)c2oc3ccccc3c(=O)c2C1c1ccccc1 (stereo not given)	i	i	-5.96*	i	i
CCc1nc2oc3ccccc3c(=O)c2cc1C(=O)OC	i	i	i	i	i
CN(C)CCC(=O)C(Cc1ccccc1)c1ccccc1 (stereo not given)	i	i	i	i	i
CCSCc1nnc(SCC(=O)Nc2ccc(F)cc2)n1CC	i	i	i	i	i
C=CCn1c(CCCNC(=O)C(C)(C)C)nc2ccccc21	i	i	i	i	i
Cc1ccc(S(=O)(=O)NC(C)CCc2ccccc2)cc1C(N)=O (stereo not given)	i	i	i	i	i
CN1CCCc2cc3c(C(F)(F)F)cc(=O)oc3nc21	-7.98*	i	i	i	i
Cc1ccc(S(=O)(=O)N(C)c2ccc(C(=O)Nc3ccc(C)cn3)cc2)cc1	i	i	i	i	i
O=S(=O)(NC1CCCC1)c1cc(F)ccc1F	i	i	i	i	i
CCC(=O)Nc1ccc(N/C(N)=N/c2nc(C)cc(C)n2)cc1	i	i	i	i	i
CSc1c(C#N)c(N)nc2sc(C(=O)c3ccc(Cl)c(Cl)c3)c(N)c12	i	i	-5.23*	i	i
CSc1ncccc1C(=O)N1CCCC(Nc2ccc(C)c(C)c2)C1 (stereo not given)	i	i	i	i	i
Cc1c(CCC(=O)O)c(=O)oc2c(C)c3occ(-c4ccc(Cl)cc4)c3cc12	i	i	i	i	6.61*
Cc1ccnc(N2C(=O)c3cccc4c([N+](=O)[O-])ccc(c34)C2=O)c1	i	i	-5.17*	i	i
C=CCC(O)(CCN1CCCCC1)c1ccccc1 (stereo not given)	i	i	i	i	i
CCOc1ccc(NC(=O)C(NC(=O)C2CCC(C)CC2)C(C)C)cc1 (stereo not given)	-6.97*	i	i	i	i
Nc1nnnn1/N=C/C=C/c1ccccc1	i	i	i	i	i
O=C(Nc1cccc(Cl)c1N1CCCC1)c1ccc([N+](=O)[O-])o1	i	i	i	i	i
c1ccc(Sc2ccccc2CN2CCCC2)cc1	-7.42*	i	i	i	i
CCC(O)CNc1nc(SC)nc2sc3c(c12)CCN(C)C3 (stereo not given)	-7.15*	i	i	i	i
COC(=O)c1cccc(S(=O)(=O)N2CCOCC2)c1	i	i	i	i	i
COc1ccccc1C(=O)Nc1c(C(=O)N(CCN(C)C)Cc2ccco2)oc2ccccc12	i	i	i	i	i
SMILES	RGS4 act	MrgX1 ag	MrgX1 antagonist	RGS4 inh	MrgX1 allo act
O=C(NNC(=S)NC(=O)c1cccc([N+](=O)[O-])c1)c1ccc(Br)cc1	-8.28*	92.9*	i	i	i
Nc1c(C(=O)C2CC2)sc2nc(-c3ccccc3)cc(C(F)(F)F)c12	-9.35*	i	i	i	i
O=C1N(c2ccc3c(c2)OCCO3)C(c2ccccc2)C1(F)F (stereo not given)	i	i	i	i	6.93*
O=S(=O)(Nc1ccc(F)cc1)N1CCOCC1	i	i	i	i	i
Cc1ccc(-n2nc(C)c3c(C)c(CCC(=O)Nc4ccc(CN5CCCC5)cc4)c(C)nc32)cc1	-7.09*	i	i	i	i
Cc1cc(C)c2c(c1)C(=O)/C(=C/c1ccc(C(=O)O)cc1)CC2	i	i	i	i	16.4*
Cc1ccc(C(=O)COC(=O)C2CC3CCCC(C2)C3=O)cc1[N+](=O)[O-] (stereo not given)	i	i	-5.63*	i	i
COc1ccc(NC(C)=O)cc1NC(=O)C1CCN(C(=O)Nc2ccccc2)CC1	i	i	i	i	i
